The nature of series [1]: folding enthalpy; higher = less favourable; fluorescence melt of hairpins on a sequencing array, two-state fit. The settings on record: sodium 0.088 M. In outline: (§1)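 In 50 mM Na-HEPES pH 8.0 containing 25 mM NaCl, hairpins from the library on a sequenced MiSeq flow cell were imaged for Cy3 fluorescence at 2.5 °C steps up to 60 °C, with Cy3 and quencher oligos annealed. After normalisation to pre-quench Cy3 and to control constructs, two-state fits with bootstrapping gave melting temperature and folding enthalpy. Four replicates were combined by inverse-variance weighting, and fitted temperatures were shifted up by 9.35 °C to match UV melts.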

Series [2] is described as follows: melting temperature; fluorescence melt of hairpins on a sequencing array, two-state fit, raised by 9.35 °C to match UV melts. The settings on record: sodium 0.088 M. An outline of the steps: as §1

Our source for the folding enthalpy and Tm values is the array DNA melting data of Ke et al. (doi:10.1101/2024.01.08.574731).

For ACATGGAAACATGT (((((....))))), the folding enthalpy in series [1] is -19.7 kcal/mol. Moreover, the Tm in series [2] was determined as 45 °C.
With GGGTGTCGAAAGACCCCC (((.(((....))).))), the folding enthalpy in series [1] is -24.2 kcal/mol. Besides, the Tm in series [2] is 56.4 °C.
Taken in the same sequence, the figures for TCCAAGAAATTGGA (((((....))))) were -10.5 kcal/mol and 31.2 °C.
In the same order, the values of GTTTTCGAAAGAAACAAC ((((((....)))..))) are -11.7 kcal/mol and 26.6 °C.
Turning to GAGAGACGAAAGTCCTC (((.(((....)))))), the folding enthalpy in series [1] was -17.9 kcal/mol. Moreover, in series [2], the Tm stood at 46.9 °C.
For the sequence GTACCCCGAAAGGGCTAC (((.(((....))).))), the folding enthalpy in series [1] was -14 kcal/mol. Besides, the Tm in series [2] came to 35.7 °C.
Regarding GTAACCCGAAAGGGATAC (((.(((....))).))), in series [1], the folding enthalpy was -23.4 kcal/mol. Besides, in series [2], the Tm is 48.6 °C.
Turning to GGTATACGAAAGTACACC (((.(((....))).))), in series [1], the folding enthalpy was -28.7 kcal/mol. The Tm in series [2] was 40 °C.
Taken in the same sequence, the figures for GCGCTACCGAAAGGTCGC (((..(((....)))))) were -30.8 kcal/mol and 51.4 °C.
For the sequence GGTAAGCGAAAGCTCACC (((.(((....))).))), in series [1], the folding enthalpy is -25.5 kcal/mol. In addition, the Tm in series [2] turned out to be 46.9 °C.
Turning to GCTAAGCGAAAGCTCTGC ((..(((....)))..)), the folding enthalpy in series [1] is -15.8 kcal/mol. Moreover, the Tm in series [2] was determined as 31.4 °C.
Turning to GATCCGACGCCGGATC ((((((....)))))), the folding enthalpy in series [1] was -36.7 kcal/mol. Also, the Tm in series [2] was 56.7 °C.
For the sequence GCTTGTGAAAACAAGC ((((((....)))))), the folding enthalpy in series [1] is -34.3 kcal/mol. The Tm in series [2] stood at 63.5 °C.
Take GCACTCGGAAACGAGCGC ((.((((....)))).)): the folding enthalpy in series [1] was -38.9 kcal/mol. Besides, the Tm in series [2] came to 55.2 °C.
Taken in the same sequence, the figures for GCGGAGATCCGC ((((....)))) were -26.2 kcal/mol and 54.2 °C.
Regarding GAGTACCGAAAGGTCTC (((.(((....)))))), the folding enthalpy in series [1] was -21.6 kcal/mol. Besides, the Tm in series [2] came to 48.7 °C.
Take GTCATTGAAAAATGAC ((((((....)))))): the folding enthalpy in series [1] was -38.6 kcal/mol. In addition, in series [2], the Tm was 51.9 °C.
On to GCGTTAGGACGC ((((....)))), for which the folding enthalpy in series [1] is -25.4 kcal/mol. The Tm in series [2] turned out to be 52.9 °C.
Turning to GGTTACGGAAACGTAGTC (..((((....))))..), the folding enthalpy in series [1] was -12.7 kcal/mol. The Tm in series [2] turned out to be 25.7 °C.
GAGGTTGGAAACAGCCTC ((((.((....)).)))): the folding enthalpy in series [1] was -32.4 kcal/mol. Further, in series [2], the Tm turned out to be 50.1 °C.
Turning to GGGGACGCGAAAGCGCCC (((..(((....)))))), in series [1], the folding enthalpy was -12.9 kcal/mol. Moreover, the Tm in series [2] worked out at 60 °C.
As to GATATGGGAAACCATACC (.(((((....))))).), in series [1], the folding enthalpy was -15 kcal/mol. In addition, the Tm in series [2] came to 29.5 °C.
In the same order, the values of GATCTCTCAGAGATC ((((((...)))))) are -33.8 kcal/mol and 54.2 °C.
On to GTTACCGAAAGGTCAAC ((((((....))).))), for which the folding enthalpy in series [1] is -13.4 kcal/mol. The Tm in series [2] is 32.8 °C.
Regarding GCTAGGCGAAAGCCAGC (((.(((....)))))), in series [1], the folding enthalpy was -21.7 kcal/mol. Also, in series [2], the Tm is 62.9 °C.
In the case of GTTTGACGAAAGTCGAAC (((.(((....))).))), in series [1], the folding enthalpy is -35 kcal/mol. In addition, in series [2], the Tm was 57.8 °C.
As for GATCCCCCGCGGGATC ((((((....)))))), in series [1], the folding enthalpy was -34.2 kcal/mol. In series [2], the Tm was 57.2 °C.
Take GATCTTATTAAGATC ((((((...)))))): in series [1], the folding enthalpy was -34 kcal/mol. Further, the Tm in series [2] was 45 °C.
Consider TGCGAGAAATCGCA (((((....))))), for which the folding enthalpy in series [1] was -18.2 kcal/mol. Further, the Tm in series [2] amounted to 54.3 °C.
GTCTACGAAAGTAAAGAC ((((((....)))..))): the folding enthalpy in series [1] was -23.8 kcal/mol. Besides, the Tm in series [2] was determined as 37.3 °C.
Taken in the same sequence, the figures for GGTGCGGGAAACCGTGCC ((..(((....)))..)) were -46.1 kcal/mol and 53.1 °C.
In the same order, the values of GATCTTCGATAAGATC ((((((....)))))) are -24.7 kcal/mol and 40.2 °C.
Taken in the same sequence, the figures for GCAAGGCGAAAGCGATGC (((..((....))..))) were -11.4 kcal/mol and 53.4 °C.
Consider GCCATTCCGAAAGGAGGC (((..(((....)))))), for which the folding enthalpy in series [1] was -18.4 kcal/mol. The Tm in series [2] came to 44.2 °C.
Taken in the same sequence, the figures for GTCGCGCCGAAAGGCGAC (((..(((....)))))) were -7.69 kcal/mol and 43 °C.
As for GAGGCTGCGAAAGCACTC (((..(((....)))))), in series [1], the folding enthalpy was -11.2 kcal/mol. Besides, in series [2], the Tm came out at 34.3 °C.
On to GTTTGGGGAAACCCAGAC ((.((((....)))).)), for which the folding enthalpy in series [1] was -26.4 kcal/mol. Further, the Tm in series [2] turned out to be 44.8 °C.
Regarding GATCGTGCAGACGATC ((((((....)))))), in series [1], the folding enthalpy was -40.9 kcal/mol. Besides, the Tm in series [2] was found to be 58.9 °C.
For the sequence GCACATGGAAACATATGC (((.(((....))).))), the folding enthalpy in series [1] is -26 kcal/mol. The Tm in series [2] amounted to 36 °C.
Consider CGTGCGGAAACGCAGACG ((((((....)))..))), for which the folding enthalpy in series [1] is -15.7 kcal/mol. Further, the Tm in series [2] worked out at 47.4 °C.
As to GATCCAGGCTTGGATC ((((((....)))))), in series [1], the folding enthalpy was -43.8 kcal/mol. In addition, in series [2], the Tm stood at 54.8 °C.
For GTAATTCGAAAGAATAC (((.(((....)))))), the folding enthalpy in series [1] was -15.2 kcal/mol. The Tm in series [2] worked out at 32 °C.
With GCTACCTCGAAAGAGAGC (((..(((....)))))), the folding enthalpy in series [1] was -16.3 kcal/mol. Also, in series [2], the Tm worked out at 30.1 °C.
For the sequence GCCAGACGAAAGTCGGC (((.(((....)))))), the folding enthalpy in series [1] was -27.6 kcal/mol. In addition, the Tm in series [2] worked out at 66.6 °C.
For GCCCACGGAAACGCGGGC ((((.((....)).)))), the folding enthalpy in series [1] is -47.5 kcal/mol. Besides, the Tm in series [2] was 62.3 °C.
Consider GATCCTCGCCAGGATC ((((((....)))))), for which the folding enthalpy in series [1] was -37.4 kcal/mol. For the same sequence, in series [2], the Tm was determined as 50.7 °C.
In the same order, the values of CGACCGGAAACGGAGTCG ((((((....)))..))) are -27.2 kcal/mol and 45.4 °C.
For the sequence GTGAGTCGAAAGACACAC (((.(((....))).))), the folding enthalpy in series [1] is -43.2 kcal/mol. Further, in series [2], the Tm amounted to 53.8 °C.
On to GCCATACGAAAGTAGGGC (((.(((....))).))), for which the folding enthalpy in series [1] was -38 kcal/mol. Further, in series [2], the Tm came to 60.5 °C.
Consider CGCTTTCGGAAACGAGCG (((..(((....)))))), for which, in series [1], the folding enthalpy is -24.9 kcal/mol. In addition, in series [2], the Tm was 36.1 °C.
Take GGCGAGACGAAAGTCGCC (((..(((....)))))): the folding enthalpy in series [1] was -13.8 kcal/mol. Besides, in series [2], the Tm is 59.4 °C.
Take AGTGTGAAAACACT (((((....))))): in series [1], the folding enthalpy is -19.5 kcal/mol. Further, in series [2], the Tm stood at 49.7 °C.
With GGGCTTTCGAAAGAACCC (((..(((....)))))), the folding enthalpy in series [1] was -40 kcal/mol. The Tm in series [2] is 35.7 °C.
In the same order, the values of GGGTCGCGAAAGCGTCCC (((.(((....))).))) are -29 kcal/mol and 67.1 °C.
With GTTCGCCGAAAGGCCAAC (((.(((....))).))), the folding enthalpy in series [1] was -15.3 kcal/mol. The Tm in series [2] came out at 39.4 °C.
Taken in the same sequence, the figures for GCAAGCGGAAACGCTTAC (.(((((....))))).) were -13.4 kcal/mol and 41.2 °C.
